Series [1] is described as follows: Ratio of EC50 for human A549 cells to MIC for vancomycin-resistant Staphylococcus aureus clinical isolate 1. The class given is toxicity.
Series [2] has as its system A549. Nature of the series: Cytotoxicity against human A549 cells after 24 hrs by alamar blue assay. It counts as cell-based. To be noted: A549, 24 h. An outline of the steps:
(§1)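 About 10⁴ cells/well in DMEM with 10% FBS. Medium replaced with two-fold compound dilutions and incubated 24 h at 37 °C, 5% CO₂. Alamar Blue added for a further 4 h, absorbance 570 nm (600 nm reference). Viability normalized to untreated and 0.1% Triton-X wells. Triplicates; sigmoidal fit gives the 50% viability concentration.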
In general terms: Alamar Blue is a resazurin reagent that responds to reducing activity.

Series [3] deals with Pseudomonas aeruginosa. The series is described as follows: Antibacterial activity against Pseudomonas aeruginosa MTCC 424 after 24 hrs by tecan plate reader analysis. The class given is functional. The note with it: MTCC 424, 24 h. The essentials:
(§2)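 Broth microdilution MIC. Glycerol stocks grown on MacConkey agar 24 h at 37 °C, then a single colony in nutrient broth 6 h to mid-log (~10⁸ CFU/mL). Cells diluted to 10⁵ CFU/mL in Mueller Hinton broth and added to two-fold compound dilutions. Incubated 24 h at 37 °C, OD600 read. Triplicate wells, experiment run twice.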

Series [4] deals with Staphylococcus aureus. Nature of the series: Induction of membrane permeabilization in Staphylococcus aureus ATCC 33591 assessed as increase in fluorescence intensity measured upto 28 mins by propidium iodide staining based fluorescence spectroscopic technique. It counts as functional, organism-based. An outline of the steps:
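Mid-log MRSA washed in 5 mM HEPES and resuspended in 1:1 HEPES (5 mM) and glucose (5 mM). Propidium iodide added at 10 µM final. Baseline fluorescence (ex 535/em 617 nm) read 4 min, compound in water added, read to 28 min. Water control; triplicates averaged.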

Series [5] has as its system Staphylococcus aureus. The series is described as follows: Bactericidal activity against metabolically inactive stationary phase methicillin-resistant Staphylococcus aureus ATCC 33591 assessed as log reduction in bacterial colony forming units at 32 ug/ml incubated for 6 hrs followed by plating on agar plate for 24 hrs by visual counting analysis. The class given is functional.

The test system of series [6] is Staphylococcus aureus. Nature of the series: Antibacterial activity against methicillin-resistant Staphylococcus aureus R3890 clinical isolate after 24 hrs by tecan plate reader analysis. The note with it: R3890, 24 h. The class given is functional. An outline of the steps:
(§3)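 Colony grown 24 h on NB agar at 37 °C, then 6 h in nutrient broth to mid-log (10⁸ CFU/mL by drop plating), diluted to 10⁵ CFU/mL in Mueller Hinton broth; added 9:1 to two-fold serial compound dilutions in MHB. Incubated 24 h, 37 °C; OD600 read. Triplicate per concentration, experiment run twice; MIC taken from the range of triplicate OD values.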

For series [7], the system named is Staphylococcus aureus. The series is described as follows: Antibiofilm activity against Staphylococcus aureus ATCC 33591 assessed as bacterial cell viability by measuring log reduction in bacterial colony forming units at 16 ug/ml incubated for 24 hrs followed by plating on agar plate for 24 hrs. The class given is functional. The essentials: (§4)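 Mid-log MRSA diluted to 10⁵ CFU/mL in nutrient broth with 1% glucose and 1% NaCl. Biofilms grown on glass coverslips 24 h at 37 °C, static. PBS-washed biofilms treated with compound in biofilm medium 24 h at 37 °C, static; medium-only control. Cells detached with trypsin-EDTA (1:4 in saline) for 15 min, ten-fold diluted, plated on NB agar 24 h; viable counts compared with untreated.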

The subject of series [8] is Staphylococcus aureus. Nature of the series: Antibiofilm activity against Staphylococcus aureus ATCC 33591 assessed as reduction in biofilm biomass at 16 to 64 ug/ml incubated for 24 hrs followed by plating on agar plate for 24 hrs by crystal violet staining assay relative to control. It counts as functional. An outline of the steps:
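Coverslip biofilms grown 24 h at 37 °C in nutrient broth with 1% glucose and 1% NaCl, then treated with compound for 24 h. PBS-washed and air-dried, stained with 0.1% w/v crystal violet for 5-10 min, washed, stain recovered in 95% ethanol, OD 522 nm read. Two experiments, mean with standard deviation.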

The test system of series [9] is Staphylococcus aureus. The series is described as follows: Antibacterial activity against Staphylococcus aureus ATCC 33591 assessed as increase in dead cells by measuring bright red fluorescence intensity at 32 ug/ml after 2 hrs by SYTO-9/propidium iodide staining based fluorescence microscopy analysis. The class given is functional, organism-based. An outline of the steps: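 Mid-log cells (~10⁸ CFU/mL) pelleted and resuspended in 0.9% saline. Treated with 32 µg/mL compound for 2 h at 37 °C, pelleted and resuspended in saline. Stained with SYTO9 (3 µM) plus PI (15 µM) for 15 min in the dark, unbound dye removed, then imaged by fluorescence microscopy at 100×.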

For series [10], the system named is Klebsiella pneumoniae. The series is described as follows: Antibacterial activity against Klebsiella pneumoniae ATCC 700603 after 24 hrs by tecan plate reader analysis. It counts as functional. To be noted: Klebsiella pneumoniae, 700603, 24 h. The essentials:
as §2

The subject of series [11] is Staphylococcus aureus. The series is described as follows: Antibacterial activity against vancomycin-resistant Staphylococcus aureus clinical isolate 1 after 24 hrs by tecan plate reader analysis. It counts as functional. The note with it: clinical isolate 1, 24 h. An outline of the steps: as §3
Series [12] has as its system Staphylococcus aureus. Nature of the series: Antibacterial activity against methicillin-resistant Staphylococcus aureus R3545 clinical isolate after 24 hrs by tecan plate reader analysis. To be noted: R3545, 24 h. It counts as functional. The essentials:
as §3

The test system of series [13] is Staphylococcus aureus. Nature of the series: Antibiofilm activity against Staphylococcus aureus R3545 assessed as bacterial cell viability by measuring log reduction in bacterial colony forming units at 16 ug/ml incubated for 24 hrs followed by plating on agar plate for 24 hrs. The class given is functional. An outline of the steps:
as §4

Series [14] concerns Staphylococcus aureus. Nature of the series: Antibacterial activity against methicillin-resistant Staphylococcus aureus R3889 clinical isolate after 24 hrs by tecan plate reader analysis. The note with it: R3889, 24 h. It counts as functional. An outline of the steps:
as §3

Series [15] relates to A549. Nature of the series: Cytotoxicity against human A549 cells up to 128 ug/ml after 24 hrs by alamar blue assay. The note with it: a549, 24 h. It counts as cell-based. The essentials:
as §1

In series [16] the test system is MDCK. Nature of the series: Cytotoxicity against dog MDCK cells after 24 hrs by alamar blue assay. The class given is cell-based. To be noted: Canis lupus familiaris. An outline of the steps: as §1
In series [17] the test system is Staphylococcus aureus. The series is described as follows: Antibacterial activity against vancomycin-resistant Staphylococcus aureus clinical isolate 4 after 24 hrs by tecan plate reader analysis. It counts as functional. The note with it: clinical isolate 4, 24 h. An outline of the steps:
as §3

Series [18] in a line: Ratio of EC50 for dog MDCK cells to MIC for vancomycin-resistant Staphylococcus aureus clinical isolate 2. The class given is toxicity.
Series [19] is described as follows: Hemolytic activity in human erythrocytes after 1 hr. The class given is ADME, cell-based, Erythrocyte. The essentials: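 Heparinized donor blood. Erythrocytes washed three times in PBS and resuspended to 5 vol%, then mixed 3:1 with compound serially diluted in water. Incubated 1 h at 37 °C and centrifuged. Supernatant A540 read; % hemolysis relative to water and 0.1 vol% Triton-X controls.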

The subject of series [20] is Staphylococcus aureus. The series is described as follows: Bactericidal activity against metabolically inactive stationary phase methicillin-resistant Staphylococcus aureus R3545 assessed as log reduction in bacterial colony forming units at 32 ug/ml incubated for 6 hrs followed by plating on agar plate for 24 hrs by visual counting analysis. It counts as functional.

For series [21], the system named is Staphylococcus aureus. Nature of the series: Bactericidal activity against planktonic phase of methicillin-resistant Staphylococcus aureus R3545 assessed as log reduction in bacterial colony forming units at 16 ug/ml incubated for 6 hrs followed by plating on agar plate for 24 hrs by time-kill kinetic assay. It counts as functional. An outline of the steps:
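Time-kill: 6 h mid-log culture diluted to 10⁵ CFU/mL in MHB, incubated at 37 °C with compound at […]; 0.9% saline control. Aliquots at 1, 2, 4, 6, 8 and 12 h ten-fold diluted in saline, plated on NB agar 24 h at 37 °C; colonies counted, log scale.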

The subject of series [22] is Staphylococcus aureus. The series is described as follows: Bactericidal activity against metabolically inactive stationary phase of methicillin-resistant Staphylococcus aureus R3545 assessed as bacterial killing at 32 ug/ml incubated for 6 hrs followed by plating on agar plate for 24 hrs by visual counting analysis relative to control. The class given is functional.

A short description of series [23]: Ratio of EC50 for human A549 cells to MIC for vancomycin-resistant Staphylococcus aureus clinical isolate 2. The class given is toxicity.

Calls of active or inactive are those of the source. The calls are words filed in the database; no cut-off is given here.

By EC50 is commonly meant the concentration at which the effect is half-maximal. Lower therefore signals greater potency. In general, MIC refers to the least concentration at which growth counts as inhibited. Read a high MIC as a less susceptible organism. Broadly, the HC50 is the concentration that lyses half of the red blood cells. Turning to `CCCCCCNC(=O)C[N+](C)(CCO)CCCCCCCCCCCC[N+](C)(CCO)CC(=O)NCCCCCC.O=C([O-])C(F)(F)F.O=C([O-])C(F)(F)F` (stereo not drawn), the selectivity ratio in series [1], in [18] and in series [23] was 94 to 97 each time. In addition, the half-maximal effective concentration (EC50) in [2] amounted to 194 µg/mL; in series [16], 188 µg/mL. Further, the MIC was 128 µg/mL in series [3]; 2 µg/mL in [6]; 128 µg/mL in series [10]; 2 µg/mL in series [11]; 1 to 2 µg/mL in series [12]; 1 to 2 µg/mL in series [14]. In [17], this compound registered an MIC of 2 µg/mL. Also, the Activity entry in series [4] is “Dose-dependent effect”; in [5], 2.05 log10CFU/ml; in series [7], >4 log10CFU/ml; in series [13], >4 log10CFU/ml; in series [15], “Non-Toxic”; in series [20], 2.8 log10CFU/ml. Further, the Activity in series [21] was >2 log10CFU/ml; in series [22], >99%. In [8], the “inhibition (INH)” value was 60%. Also, the result in series [9] was Active. For the same compound, the HC50 at 1 h in series [19] turned out to be 577 µg/mL.

Source of the values: ChEMBL document CHEMBL4373680, “Small antibacterial molecules highly active against drug-resistant Staphylococcus aureus” (Medchemcomm, 2019).
